One experiment concerns the target Focal adhesion kinase 1 (Homo sapiens, UniProt Q05397). Kind of experiment: Inhibition of FAK (unknown origin). In a few lines: (§1)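 Biochemical (cell-free) assay within a panel of 24 protein kinases. Results reported as IC50 values. Procedure as described in earlier work.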
Another experiment addresses Insulin receptor (Homo sapiens, UniProt P06213). Kind of experiment: Inhibition of INSR (unknown origin). In a few lines: as §1
Experiment [1] addresses T1, Receptor-type tyrosine-protein kinase FLT3 (Homo sapiens, UniProt P36888).
T1 sequence (P36888 whole entry): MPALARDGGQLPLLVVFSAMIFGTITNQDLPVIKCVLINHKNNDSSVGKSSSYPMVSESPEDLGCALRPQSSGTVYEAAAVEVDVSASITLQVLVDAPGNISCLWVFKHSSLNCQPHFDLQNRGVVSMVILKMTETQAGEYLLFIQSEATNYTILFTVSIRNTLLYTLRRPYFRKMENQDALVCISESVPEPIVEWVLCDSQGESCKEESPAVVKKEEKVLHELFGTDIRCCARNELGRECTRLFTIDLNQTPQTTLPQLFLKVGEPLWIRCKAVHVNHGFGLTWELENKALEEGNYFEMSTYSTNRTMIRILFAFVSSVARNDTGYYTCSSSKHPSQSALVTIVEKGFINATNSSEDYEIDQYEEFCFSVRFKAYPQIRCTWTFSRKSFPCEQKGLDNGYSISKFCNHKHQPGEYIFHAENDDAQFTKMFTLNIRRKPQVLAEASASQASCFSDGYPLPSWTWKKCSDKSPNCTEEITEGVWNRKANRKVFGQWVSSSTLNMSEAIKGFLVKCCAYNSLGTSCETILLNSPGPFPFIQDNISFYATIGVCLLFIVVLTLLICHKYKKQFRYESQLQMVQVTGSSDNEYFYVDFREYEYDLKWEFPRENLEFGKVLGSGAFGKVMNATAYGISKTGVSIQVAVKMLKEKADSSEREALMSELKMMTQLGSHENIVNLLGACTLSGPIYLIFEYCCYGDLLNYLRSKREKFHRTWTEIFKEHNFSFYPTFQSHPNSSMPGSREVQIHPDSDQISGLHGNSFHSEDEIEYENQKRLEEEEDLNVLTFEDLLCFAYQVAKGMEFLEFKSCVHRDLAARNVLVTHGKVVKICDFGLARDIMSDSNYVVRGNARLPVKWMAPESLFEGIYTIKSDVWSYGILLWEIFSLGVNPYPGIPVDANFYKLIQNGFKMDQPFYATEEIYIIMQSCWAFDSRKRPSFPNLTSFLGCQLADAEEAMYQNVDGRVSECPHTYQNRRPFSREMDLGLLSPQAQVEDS
Kind of experiment: Inhibition of FLT3 (unknown origin). The procedure, abridged:
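Biochemical (cell-free) assay using a panel of 24 protein kinases. The read-out was the IC50.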

For experiment [2], the target named is Receptor tyrosine-protein kinase erbB-2 (Homo sapiens, UniProt P04626). Kind of experiment: Inhibition of ERBB2 (unknown origin). The procedure, abridged: as §1
Experiment [3] deals with Epidermal growth factor receptor (Homo sapiens, UniProt P00533). Kind of experiment: Inhibition of EGFR (unknown origin). The procedure, abridged:
as §1

For another experiment, the target named is Aurora kinase B (Homo sapiens, UniProt Q96GD4). Kind of experiment: Inhibition of aurora-B (unknown origin). In a few lines:
as §1

The next experiment addresses T2, Aurora kinase A (Homo sapiens, UniProt O14965).
T2 sequence (O14965 whole entry): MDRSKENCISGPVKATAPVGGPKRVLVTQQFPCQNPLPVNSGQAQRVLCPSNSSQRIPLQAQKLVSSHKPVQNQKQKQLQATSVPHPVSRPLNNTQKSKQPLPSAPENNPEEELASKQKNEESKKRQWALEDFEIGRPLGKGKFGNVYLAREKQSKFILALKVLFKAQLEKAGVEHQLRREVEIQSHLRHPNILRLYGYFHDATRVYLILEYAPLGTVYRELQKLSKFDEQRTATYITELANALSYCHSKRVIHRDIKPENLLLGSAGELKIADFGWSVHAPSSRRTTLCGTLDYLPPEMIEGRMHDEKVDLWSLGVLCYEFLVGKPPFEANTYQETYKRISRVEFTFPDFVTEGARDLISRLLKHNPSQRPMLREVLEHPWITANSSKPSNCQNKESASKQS
Kind of experiment: Inhibition of aurora-A (unknown origin). The procedure, abridged:
as §1

The test system of another experiment is L5178Y. Kind of experiment: Cytotoxicity against mouse L5178Y cells assessed as inhibition of cell proliferation by MTT assay. Type of experiment: functional, cell-based.
In experiment [4] the target is Vascular endothelial growth factor receptor 2 (Homo sapiens, UniProt P35968). Kind of experiment: Inhibition of VEGFR2 (unknown origin). In a few lines: as §1
The target of experiment [5] is Vascular endothelial growth factor receptor 3 (Homo sapiens, UniProt P35916). Kind of experiment: Inhibition of VEGFR3 (unknown origin). The procedure, abridged: as §1
For another experiment, the target named is Angiopoietin-1 receptor (Homo sapiens, UniProt Q02763). Kind of experiment: Inhibition of TIE2 (unknown origin). In a few lines: as §1
In experiment [6] the target is Proto-oncogene tyrosine-protein kinase Src (Homo sapiens, UniProt P12931). Kind of experiment: Inhibition of SRC (unknown origin). In a few lines: as §1
In experiment [7] the target is T3, Serine/threonine-protein kinase PLK4 (Homo sapiens, UniProt O00444).
T3 sequence (O00444 whole entry): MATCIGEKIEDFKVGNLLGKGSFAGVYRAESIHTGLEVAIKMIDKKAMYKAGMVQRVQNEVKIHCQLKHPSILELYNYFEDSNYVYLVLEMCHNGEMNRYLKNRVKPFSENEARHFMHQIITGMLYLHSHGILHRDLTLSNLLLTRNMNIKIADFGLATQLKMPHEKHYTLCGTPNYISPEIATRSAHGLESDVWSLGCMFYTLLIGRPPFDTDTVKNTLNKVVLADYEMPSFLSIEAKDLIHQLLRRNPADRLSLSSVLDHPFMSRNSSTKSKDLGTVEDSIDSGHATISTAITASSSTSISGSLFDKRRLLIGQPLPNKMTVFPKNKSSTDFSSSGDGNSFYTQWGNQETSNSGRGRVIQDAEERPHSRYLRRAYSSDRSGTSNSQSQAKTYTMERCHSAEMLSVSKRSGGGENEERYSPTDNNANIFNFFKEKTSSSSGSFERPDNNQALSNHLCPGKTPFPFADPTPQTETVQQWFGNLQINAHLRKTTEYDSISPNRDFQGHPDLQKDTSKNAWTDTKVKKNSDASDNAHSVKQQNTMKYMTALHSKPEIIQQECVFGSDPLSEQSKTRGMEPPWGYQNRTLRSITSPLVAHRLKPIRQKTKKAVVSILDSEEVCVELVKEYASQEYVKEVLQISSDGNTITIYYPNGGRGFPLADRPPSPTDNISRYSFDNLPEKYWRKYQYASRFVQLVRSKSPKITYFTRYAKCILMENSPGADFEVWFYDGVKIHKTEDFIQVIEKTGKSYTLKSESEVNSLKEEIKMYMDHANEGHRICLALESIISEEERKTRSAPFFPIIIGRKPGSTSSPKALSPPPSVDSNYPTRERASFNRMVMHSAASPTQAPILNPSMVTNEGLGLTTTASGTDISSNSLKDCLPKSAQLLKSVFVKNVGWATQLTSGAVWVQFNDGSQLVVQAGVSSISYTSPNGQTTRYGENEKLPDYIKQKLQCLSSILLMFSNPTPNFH
Kind of experiment: Inhibition of SAK (unknown origin). In a few lines: as §1

Experiment [8] deals with Hepatocyte growth factor receptor (Homo sapiens, UniProt P08581). Kind of experiment: Inhibition of MET (unknown origin). The procedure, abridged:
as §1

Broadly, the IC50 is the concentration that gives 50% inhibition.

The structures appear in SMILES notation. Activity calls are given as the source filed them. No cut-off for these calls is given here.

Sequence of Vascular endothelial growth factor receptor 3 (P35916 whole entry): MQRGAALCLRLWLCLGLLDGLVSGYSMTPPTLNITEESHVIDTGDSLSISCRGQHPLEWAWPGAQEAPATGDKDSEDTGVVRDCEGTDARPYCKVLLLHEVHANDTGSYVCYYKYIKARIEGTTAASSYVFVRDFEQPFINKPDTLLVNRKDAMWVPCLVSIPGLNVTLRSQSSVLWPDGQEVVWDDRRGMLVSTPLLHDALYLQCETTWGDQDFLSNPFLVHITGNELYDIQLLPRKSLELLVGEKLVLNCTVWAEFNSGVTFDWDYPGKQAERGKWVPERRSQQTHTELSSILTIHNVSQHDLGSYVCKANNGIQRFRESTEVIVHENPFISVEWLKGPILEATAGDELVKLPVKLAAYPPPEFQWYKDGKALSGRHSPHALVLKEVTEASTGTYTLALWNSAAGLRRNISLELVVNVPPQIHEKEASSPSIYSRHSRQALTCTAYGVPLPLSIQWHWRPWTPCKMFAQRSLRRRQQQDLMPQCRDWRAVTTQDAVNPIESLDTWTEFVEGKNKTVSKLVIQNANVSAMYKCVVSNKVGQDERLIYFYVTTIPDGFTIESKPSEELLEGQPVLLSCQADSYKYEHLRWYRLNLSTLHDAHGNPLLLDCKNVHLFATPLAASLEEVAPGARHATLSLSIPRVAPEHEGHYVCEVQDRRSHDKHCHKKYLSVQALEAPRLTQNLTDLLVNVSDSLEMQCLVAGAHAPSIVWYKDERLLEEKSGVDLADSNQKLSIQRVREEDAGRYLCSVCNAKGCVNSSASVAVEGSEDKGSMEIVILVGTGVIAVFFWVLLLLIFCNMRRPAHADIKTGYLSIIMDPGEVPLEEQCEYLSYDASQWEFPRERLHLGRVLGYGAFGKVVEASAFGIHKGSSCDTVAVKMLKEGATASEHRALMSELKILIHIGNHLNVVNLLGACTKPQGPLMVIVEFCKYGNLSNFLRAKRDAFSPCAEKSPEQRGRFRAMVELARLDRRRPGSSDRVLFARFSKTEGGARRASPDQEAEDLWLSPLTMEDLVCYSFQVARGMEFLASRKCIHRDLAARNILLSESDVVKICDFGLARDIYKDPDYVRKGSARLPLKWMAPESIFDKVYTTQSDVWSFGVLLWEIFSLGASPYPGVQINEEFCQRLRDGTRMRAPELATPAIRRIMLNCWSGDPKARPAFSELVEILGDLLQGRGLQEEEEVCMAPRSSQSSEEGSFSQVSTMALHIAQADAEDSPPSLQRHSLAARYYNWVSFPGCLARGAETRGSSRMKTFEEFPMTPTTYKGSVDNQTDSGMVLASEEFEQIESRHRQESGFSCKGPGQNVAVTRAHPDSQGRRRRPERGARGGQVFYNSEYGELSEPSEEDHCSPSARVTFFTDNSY
Sequence of Aurora kinase B (Q96GD4 whole entry): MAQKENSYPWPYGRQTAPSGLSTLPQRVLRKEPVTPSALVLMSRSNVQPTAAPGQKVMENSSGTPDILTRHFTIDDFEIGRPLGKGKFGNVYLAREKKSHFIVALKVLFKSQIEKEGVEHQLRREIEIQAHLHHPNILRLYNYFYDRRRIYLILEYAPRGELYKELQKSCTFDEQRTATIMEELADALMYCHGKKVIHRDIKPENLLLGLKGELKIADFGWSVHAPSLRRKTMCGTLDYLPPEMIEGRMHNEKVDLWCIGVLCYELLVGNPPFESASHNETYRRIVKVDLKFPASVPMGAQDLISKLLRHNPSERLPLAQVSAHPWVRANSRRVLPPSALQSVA
Sequence of Angiopoietin-1 receptor (Q02763 whole entry): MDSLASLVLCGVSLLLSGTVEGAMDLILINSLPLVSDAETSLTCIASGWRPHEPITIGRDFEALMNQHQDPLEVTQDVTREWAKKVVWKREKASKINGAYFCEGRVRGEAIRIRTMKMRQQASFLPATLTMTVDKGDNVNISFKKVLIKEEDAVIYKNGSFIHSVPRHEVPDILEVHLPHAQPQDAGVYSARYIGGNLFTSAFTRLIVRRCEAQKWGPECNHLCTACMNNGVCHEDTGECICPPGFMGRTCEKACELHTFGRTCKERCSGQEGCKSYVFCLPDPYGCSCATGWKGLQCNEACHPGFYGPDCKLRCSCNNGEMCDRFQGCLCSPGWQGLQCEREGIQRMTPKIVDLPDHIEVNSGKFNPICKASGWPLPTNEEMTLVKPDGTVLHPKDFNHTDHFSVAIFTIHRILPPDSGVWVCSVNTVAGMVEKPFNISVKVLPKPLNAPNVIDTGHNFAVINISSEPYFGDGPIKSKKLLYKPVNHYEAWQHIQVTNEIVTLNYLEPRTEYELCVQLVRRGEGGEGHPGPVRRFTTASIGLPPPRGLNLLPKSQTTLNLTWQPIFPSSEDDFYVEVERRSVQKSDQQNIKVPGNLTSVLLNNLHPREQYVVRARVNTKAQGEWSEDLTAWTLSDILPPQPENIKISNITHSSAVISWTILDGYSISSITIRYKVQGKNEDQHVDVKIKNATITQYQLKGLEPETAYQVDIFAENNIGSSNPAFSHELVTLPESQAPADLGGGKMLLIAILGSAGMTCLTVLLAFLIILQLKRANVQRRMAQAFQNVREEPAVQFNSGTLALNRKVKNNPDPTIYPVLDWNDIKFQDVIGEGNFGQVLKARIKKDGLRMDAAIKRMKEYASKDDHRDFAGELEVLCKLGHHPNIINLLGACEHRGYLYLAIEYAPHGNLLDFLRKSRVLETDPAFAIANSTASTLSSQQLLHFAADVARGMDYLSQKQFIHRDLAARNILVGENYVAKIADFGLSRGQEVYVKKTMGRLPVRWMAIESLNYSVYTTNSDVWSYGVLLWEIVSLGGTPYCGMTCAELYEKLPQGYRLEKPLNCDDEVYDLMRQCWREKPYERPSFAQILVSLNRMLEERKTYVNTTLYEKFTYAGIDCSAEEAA
Sequence of Receptor tyrosine-protein kinase erbB-2 (P04626 whole entry): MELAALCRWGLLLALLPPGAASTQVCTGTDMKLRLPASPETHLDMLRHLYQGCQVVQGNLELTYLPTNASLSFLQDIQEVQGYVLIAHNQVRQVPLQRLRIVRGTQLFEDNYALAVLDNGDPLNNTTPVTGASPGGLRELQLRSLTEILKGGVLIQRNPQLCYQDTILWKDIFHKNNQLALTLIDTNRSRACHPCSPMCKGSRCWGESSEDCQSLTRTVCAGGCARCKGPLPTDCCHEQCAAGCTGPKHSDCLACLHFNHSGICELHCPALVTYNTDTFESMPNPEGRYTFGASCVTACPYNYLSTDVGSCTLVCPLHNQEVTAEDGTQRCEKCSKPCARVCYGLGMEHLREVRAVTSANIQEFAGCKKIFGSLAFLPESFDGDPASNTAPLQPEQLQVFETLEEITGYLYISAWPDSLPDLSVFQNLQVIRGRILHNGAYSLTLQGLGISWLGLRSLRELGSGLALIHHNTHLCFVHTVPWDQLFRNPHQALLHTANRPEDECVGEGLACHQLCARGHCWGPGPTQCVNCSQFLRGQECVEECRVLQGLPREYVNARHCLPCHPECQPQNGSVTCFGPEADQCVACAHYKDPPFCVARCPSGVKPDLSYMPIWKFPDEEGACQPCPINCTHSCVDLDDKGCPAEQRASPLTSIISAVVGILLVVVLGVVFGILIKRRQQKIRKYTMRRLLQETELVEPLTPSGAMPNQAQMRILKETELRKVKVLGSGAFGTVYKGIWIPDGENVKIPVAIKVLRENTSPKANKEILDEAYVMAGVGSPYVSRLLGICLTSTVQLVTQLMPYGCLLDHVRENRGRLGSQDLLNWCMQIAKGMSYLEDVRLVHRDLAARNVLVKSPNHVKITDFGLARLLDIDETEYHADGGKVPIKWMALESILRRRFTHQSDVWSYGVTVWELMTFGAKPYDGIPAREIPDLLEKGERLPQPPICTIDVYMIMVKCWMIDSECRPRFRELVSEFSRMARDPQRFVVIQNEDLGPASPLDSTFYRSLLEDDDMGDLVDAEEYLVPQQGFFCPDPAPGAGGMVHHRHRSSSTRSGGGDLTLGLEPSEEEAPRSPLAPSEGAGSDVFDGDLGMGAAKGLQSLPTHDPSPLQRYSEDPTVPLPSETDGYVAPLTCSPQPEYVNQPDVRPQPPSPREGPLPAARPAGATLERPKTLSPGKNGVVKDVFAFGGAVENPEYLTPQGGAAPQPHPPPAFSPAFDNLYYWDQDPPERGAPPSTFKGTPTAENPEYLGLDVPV
Sequence of Proto-oncogene tyrosine-protein kinase Src (P12931 2-536 limits assumed): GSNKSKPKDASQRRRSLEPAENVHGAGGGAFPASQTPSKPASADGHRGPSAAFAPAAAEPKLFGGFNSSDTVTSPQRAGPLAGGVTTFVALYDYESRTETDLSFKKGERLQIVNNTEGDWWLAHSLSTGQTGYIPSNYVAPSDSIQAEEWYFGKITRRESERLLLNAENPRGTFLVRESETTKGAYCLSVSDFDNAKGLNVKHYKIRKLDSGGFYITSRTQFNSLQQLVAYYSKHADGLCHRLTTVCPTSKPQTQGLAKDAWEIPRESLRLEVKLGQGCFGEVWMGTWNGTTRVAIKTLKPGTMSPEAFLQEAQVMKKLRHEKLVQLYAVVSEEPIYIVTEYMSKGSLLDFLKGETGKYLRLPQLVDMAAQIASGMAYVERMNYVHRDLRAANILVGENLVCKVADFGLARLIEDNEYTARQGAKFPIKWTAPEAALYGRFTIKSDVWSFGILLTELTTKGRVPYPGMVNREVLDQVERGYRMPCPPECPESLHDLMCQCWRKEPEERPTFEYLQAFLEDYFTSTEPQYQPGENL

With `O=C1N/C=C/c2ccc(c(Br)c2)Oc2cc(cc(Br)c2O)CCNC(=O)/C(=N/O)Cc2ccc(c(Br)c2)Oc2cc(cc(Br)c2O)C/C1=N\O` [BASTADIN 7], the IC50 is 7300 nM against Focal adhesion kinase 1; 4400 nM against Insulin receptor; 2900 nM in [1]; 2800 nM in experiment [2]; 1500 nM in [3]; 2600 nM on Aurora kinase B. The IC50 against Aurora kinase A is 3900 nM; in the experiment with L5178Y, 5300 nM; in experiment [4] it was 1300 nM; in [5], 3200 nM; against Angiopoietin-1 receptor, 1800 nM; in [6], 2000 nM. Besides, the 50% inhibitory concentration (IC50) amounted to 1900 nM in experiment [7] and 2800 nM in experiment [8].
Turning to `O=C(NCCc1ccc(O)c(Br)c1)/C(Cc1cc(Br)c(O)c(Oc2ccc(CCNC(=O)/C(Cc3cc(Br)c(O)c(-c4cc(C/C(=N\O)C(=O)NCCc5ccc(O)c(Br)c5)cc(Br)c4O)c3)=N/O)cc2Br)c1)=N/O` [SESQUIBASTADIN 1], the IC50 at Focal adhesion kinase 1 stood at 3500 nM; on Insulin receptor, 1400 nM; in experiment [1] it was 1400 nM; in [2] it was 2100 nM; in [3], 600 nM; against Aurora kinase B it was 2300 nM. Further, the IC50 worked out at 2600 nM on Aurora kinase A; 600 nM in [4]; 1600 nM in experiment [5]; 600 nM at Angiopoietin-1 receptor; 700 nM in experiment [6]; 700 nM in experiment [7]. In addition, the midpoint of inhibition in experiment [8], the IC50, lay at 800 nM. For the same compound, the inhibition entry in the experiment with L5178Y was “inactive”.
For `O=C(NCCc1ccc(O)c(Br)c1)/C(Cc1cc(Br)c(O)c(-c2cc(C/C(=N/O)C(=O)NCCc3ccc(O)c(Br)c3)cc(Br)c2O)c1)=N\O` [BASTADIN 3], the half-maximal inhibitory concentration (IC50) at Focal adhesion kinase 1 is 2100 nM; against Insulin receptor, 2900 nM; in experiment [1], 2400 nM; in [2], 2100 nM; in [3] it was 1300 nM; against Aurora kinase B it was 500 nM. The IC50 at Aurora kinase A was 100 nM; in experiment [4], 1200 nM; in experiment [5], 2800 nM; on Angiopoietin-1 receptor, 800 nM; in experiment [6], 1900 nM; in experiment [7], 4100 nM. The compound also returned a concentration for half-maximal inhibition (IC50) in experiment [8] of 1100 nM. The inhibition entry in the experiment on L5178Y is “inactive”.
